Results from paper PMC3121894 (Journal of molecular biology, 2011).
Where two headings read alike, the source gives them in different places. Where a SMILES comes first, the peptide text is derived from it. The star is where a group is joined. 5FAM = O=C1OC2(c3ccc(O)cc3Oc3cc(O)ccc32)c2ccc(C(=O)*)cc21

Experiments:
[1] = target: T1, SRPK1 (Homo sapiens, UniProt Q96SB4); test: Steady-state kinetic phosphorylation assay, SRPK1; type: biochemical
Method in brief: (§1)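 His6-tagged kinase (full length, N-terminal deletion, or SID deletion with RRQ linker) from E. coli BL21(DE3), Ni-purified; refolded His6-SRSF1 substrate. Reaction: 50 mM MOPS pH 7.4, 10 mM Mg2+, 1 mg/mL BSA, 23 °C, started with 100 μM 32P-ATP (600-1000 cpm/pmol). Quenched in SDS loading buffer; bands excised and counted. Initial velocities vs total SRSF1 or ATP fit to Michaelis-Menten; kcat = Vmax/total enzyme.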

[2] = system: SRPK1(ΔN); test: Steady-state kinetic phosphorylation assay, SRPK1; type: biochemical; details: for Km: substrate SRSF1, pH 7.4, 23° C
Method in brief: as §1

[3] = system: SRPK1(ΔS); test: Steady-state kinetic phosphorylation assay, SRPK1; type: biochemical; details: for Km: substrate SRSF1, pH 7.4, 23° C
Method in brief: as §1

[4] = target: T1, SRPK1; test: Fluorescent Arg-Ser peptide binding, SRPK1; details: for fluorescence emission change: addition of SRPK1 (25, 50, 75 nM) to 10 nM peptide
[5] = system: SRPK1(ΔN); test: Fluorescent Arg-Ser peptide binding, SRPK1; details: removal of the N-terminus; both peptides
[6] = target: T1, SRPK1; type: biochemical; details: steady-state kinetic studies; data not shown
[7] = target: SRPK1 (SR-specific protein kinase 1), full-length wild type (UniProt Q96SB4); test: kinetic competition assay
[8] = target: SRPK1(ΔN), SRPK1 lacking the full-length N-terminus; test: kinetic competition assay
[9] = target: SRPK1(ΔS), SRPK1 lacking the spacer insert domain (SID); test: kinetic competition assay
[10] = system: SRPK1(ΔN); test: Competition assay; type: biochemical; details: removal of the N-terminus; wt-SRSF1
Target sequence in this assay (Q96SB4 76-655 limits assumed, stated change not applied): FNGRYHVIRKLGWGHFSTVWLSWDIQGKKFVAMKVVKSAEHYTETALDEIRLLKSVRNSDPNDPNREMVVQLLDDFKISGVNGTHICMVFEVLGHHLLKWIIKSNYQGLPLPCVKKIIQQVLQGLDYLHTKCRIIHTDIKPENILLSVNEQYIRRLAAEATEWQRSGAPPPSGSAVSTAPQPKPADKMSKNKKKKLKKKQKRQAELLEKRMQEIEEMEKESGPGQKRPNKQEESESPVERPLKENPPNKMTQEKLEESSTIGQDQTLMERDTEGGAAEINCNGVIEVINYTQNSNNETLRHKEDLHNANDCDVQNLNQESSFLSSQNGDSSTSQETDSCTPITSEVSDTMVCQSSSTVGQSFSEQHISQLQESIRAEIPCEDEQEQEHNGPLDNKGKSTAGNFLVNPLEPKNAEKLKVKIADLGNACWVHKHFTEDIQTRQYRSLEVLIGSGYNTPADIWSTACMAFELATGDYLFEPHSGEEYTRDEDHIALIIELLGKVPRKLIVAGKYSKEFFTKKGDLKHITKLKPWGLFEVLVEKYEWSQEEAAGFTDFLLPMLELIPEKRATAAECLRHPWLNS

[11] = target: SRPK1(ΔS); test: Competition assay; type: biochemical; details: removal of the SID
[12] = target: T1, SRPK1; test: Single turnover phosphorylation, SRPK1; type: biochemical
[13] = system: SRPK1(ΔS); test: Single turnover phosphorylation, SRPK1; type: biochemical
[14] = target: T1, SRPK1; details: SRPK1 complex with SRSF1; ref [15]; [18]; cited from earlier work
[15] = target: T1, SRPK1; details: cited from earlier work
[16] = SRPK1 2 μM, SRSF1 100 nM, ^32P-ATP start, double exponential fit
[17] = SRPK1 2 μM, SRSF1 100 nM, double exponential fit
[18] = wild-type kinase, single turnover

T1 sequence (Q96SB4 whole entry, species assumed): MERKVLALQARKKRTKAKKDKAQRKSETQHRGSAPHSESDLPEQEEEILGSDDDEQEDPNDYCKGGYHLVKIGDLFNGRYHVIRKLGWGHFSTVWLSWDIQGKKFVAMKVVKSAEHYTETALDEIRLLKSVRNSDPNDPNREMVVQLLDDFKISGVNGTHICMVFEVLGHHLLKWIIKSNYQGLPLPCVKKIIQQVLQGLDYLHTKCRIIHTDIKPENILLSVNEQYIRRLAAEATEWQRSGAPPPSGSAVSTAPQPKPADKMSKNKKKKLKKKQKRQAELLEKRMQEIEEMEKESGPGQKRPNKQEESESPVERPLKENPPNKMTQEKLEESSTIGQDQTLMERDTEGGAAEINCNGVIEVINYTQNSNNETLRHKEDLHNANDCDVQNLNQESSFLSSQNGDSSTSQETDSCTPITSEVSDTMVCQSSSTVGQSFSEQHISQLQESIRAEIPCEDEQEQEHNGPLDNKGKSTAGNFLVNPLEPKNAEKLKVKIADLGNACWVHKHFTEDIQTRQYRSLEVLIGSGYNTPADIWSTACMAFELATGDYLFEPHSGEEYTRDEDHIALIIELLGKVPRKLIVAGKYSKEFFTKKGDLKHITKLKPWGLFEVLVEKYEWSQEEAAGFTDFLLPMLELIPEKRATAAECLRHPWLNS
Chain of SRPK1 (SR-specific protein kinase 1), full-length wild type (Q96SB4 whole entry): as the sequence (Q96SB4 whole entry, species assumed) above
Chain of SRPK1(ΔN), SRPK1 lacking the full-length N-terminus (Q96SB4 71-655, stated change not applied): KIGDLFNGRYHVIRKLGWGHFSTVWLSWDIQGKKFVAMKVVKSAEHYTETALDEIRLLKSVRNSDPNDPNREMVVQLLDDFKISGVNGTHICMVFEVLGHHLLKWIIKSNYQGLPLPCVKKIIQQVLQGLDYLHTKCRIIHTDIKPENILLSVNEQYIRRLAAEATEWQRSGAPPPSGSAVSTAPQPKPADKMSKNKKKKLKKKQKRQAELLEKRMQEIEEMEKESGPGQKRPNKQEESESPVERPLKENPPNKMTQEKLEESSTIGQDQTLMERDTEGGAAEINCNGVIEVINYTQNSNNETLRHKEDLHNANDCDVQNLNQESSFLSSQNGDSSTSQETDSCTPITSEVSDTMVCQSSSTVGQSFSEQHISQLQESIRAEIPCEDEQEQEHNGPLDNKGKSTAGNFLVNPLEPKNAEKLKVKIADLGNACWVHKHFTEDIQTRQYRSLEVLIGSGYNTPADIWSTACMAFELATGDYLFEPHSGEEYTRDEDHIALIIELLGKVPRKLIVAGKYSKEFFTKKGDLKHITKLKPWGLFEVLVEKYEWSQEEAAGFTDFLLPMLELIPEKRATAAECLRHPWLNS

Nc1ncnc2c1ncn2[C@@H]1O[C@H](COP(=O)(O)OP(=O)(O)OP(=O)(O)O)[C@@H](O)[C@H]1O [ATP, reference compound]
Km ([1]; read-out: Km,ATP (Km for ATP), substrate SRSF1, pH 7.4, 23° C): 5 ± 0.5 µM | increase of Km,ATP ([2]; N-terminal deletion versus SRPK1): 2-5 fold | Km ([2]; read-out: Km,ATP (Km for ATP), SRPK1(ΔN)): 9 ± 2 µM | increase of Km,ATP ([3]; SID deletion versus SRPK1): 2-5 fold | Km ([3]; read-out: Km,ATP (Km for ATP), SRPK1(ΔS)): 28 ± 7 µM

N=C(N)NCCC[C@H](NC(=O)c1ccc2c(c1)C(=O)OC21c2ccc(O)cc2Oc2cc(O)ccc21)C(=O)N[C@@H](CO)C(=O)N[C@@H](CCCNC(=N)N)C(=O)N[C@@H](CO)C(=O)N[C@@H](CCCNC(=N)N)C(=O)N[C@@H](CO)C(=O)N[C@@H](CCCNC(=N)N)C(=O)N[C@@H](CO)C(=O)N[C@@H](CCCNC(=N)N)C(=O)N[C@@H](CO)C(=O)N[C@@H](CCCNC(=N)N)C(=O)N[C@@H](CO)C(=O)N[C@@H](CCCNC(=N)N)C(=O)N[C@@H](CO)C(=O)N[C@@H](CCCNC(=N)N)C(=O)N[C@@H](CO)C(=O)O [Fl-(RS)8] (5FAM-RSRSRSRSRSRSRSRS-OH; N-terminus and C-terminus assumed)
fluorescence emission change [4]: increases in the fluorescence emission spectra

N=C(N)NCCC[C@H](NC(=O)c1ccc2c(c1)C(=O)OC21c2ccc(O)cc2Oc2cc(O)ccc21)C(=O)N[C@@H](CO)C(=O)N[C@@H](CCCNC(=N)N)C(=O)N[C@@H](CO)C(=O)N[C@@H](CCCNC(=N)N)C(=O)N[C@@H](CO)C(=O)N[C@@H](CCCNC(=N)N)C(=O)N[C@@H](CO)C(=O)N[C@@H](CCCNC(=N)N)C(=O)N[C@@H](CO)C(=O)N[C@@H](CCCNC(=N)N)C(=O)N[C@@H](CO)C(=O)N[C@@H](CCCNC(=N)N)C(=O)N[C@@H](CO)C(=O)N[C@@H](CCCNC(=N)N)C(=O)N[C@@H](CO)C(=O)N[C@@H](CCCNC(=N)N)C(=O)N[C@@H](CO)C(=O)N[C@@H](CCCNC(=N)N)C(=O)N[C@@H](CO)C(=O)N[C@@H](CCCNC(=N)N)C(=O)N[C@@H](CO)C(=O)N[C@@H](CCCNC(=N)N)C(=O)N[C@@H](CO)C(=O)N[C@@H](CCCNC(=N)N)C(=O)N[C@@H](CO)C(=O)N[C@@H](CCCNC(=N)N)C(=O)N[C@@H](CO)C(=O)N[C@@H](CCCNC(=N)N)C(=O)N[C@@H](CO)C(=O)N[C@@H](CCCNC(=N)N)C(=O)N[C@@H](CO)C(=O)O [Fl-(RS)16] (5FAM-RSRSRSRSRSRSRSRSRSRSRSRSRSRSRSRS-OH; N-terminus and C-terminus assumed)
fluorescence emission change [4]: increases in the fluorescence emission spectra | affinity of 32-residue peptide compared to the 16-residue peptide ([4]; in all cases (SRPK1, SRPK1(ΔN), SRPK1(ΔS))): either equivalent or a 2-fold greater affinity | reduction of peptide binding affinity [5]: about 15 fold | inhibition of SRSF1 phosphorylation [6]: competitively inhibits SRSF1 phosphorylation

RS domain of SRSF1 (domain or fragment)
Ki [7]: 150 nM | Ki [8]: 830 nM | Ki [9]: 140 nM

SRSF1: human alternative splicing factor or ASF/SF2; prototype SR protein, SRPK1 substrate
kcat ([1]; 50 mM MOPS pH 7.4, 10 mM Mg^2+, 1 mg/mL BSA, ^32P-ATP, 23° C, Michaelis-Menten fit): 0.5 ± 0.033 s⁻¹ | Km ([1]; read-out: Km,SR (Km for SRSF1), substrate SRSF1, pH 7.4, 23° C): 0.12 ± 0.02 µM | increase of Km,SR ([2]; SRPK1(ΔN) versus SRPK1): 3 fold | lowering of turnover (kcat) ([2]; SRPK1(ΔN) versus SRPK1): about 5 fold | kcat ([2]; SRPK1(ΔN), 50 mM MOPS pH 7.4, 10 mM Mg^2+, 1 mg/mL BSA, ^32P-ATP, 23° C, Michaelis-Menten fit): 0.108 ± 0.015 s⁻¹ | enhancement of catalysis by N-terminus (kcat/Km,SR) ([2]; SRPK1 versus SRPK1(ΔN)): about 20 fold | Km ([2]; read-out: Km,SR (Km for SRSF1), SRPK1(ΔN)): 0.63 ± 0.07 µM | effect of insert (SID) on Km,SR ([3]; SRPK1(ΔS) versus SRPK1): no effect | lowering of turnover (kcat) ([3]; SRPK1(ΔS) versus SRPK1): about 5 fold | kcat ([3]; SRPK1(ΔS), 50 mM MOPS pH 7.4, 10 mM Mg^2+, 1 mg/mL BSA, ^32P-ATP, 23° C, Michaelis-Menten fit): 0.0733 ± 0.0067 s⁻¹ | enhancement of catalysis by insert (kcat/Km,SR) ([3]; SRPK1 versus SRPK1(ΔS)): about 5 fold | Km ([3]; read-out: Km,SR (Km for SRSF1), SRPK1(ΔS)): 0.12 ± 0.02 µM | decrease of SR protein binding affinity (KI) [10]: 2-3 fold | effect of SID removal on KI / binding affinity [11]: no effect | rate constant, fast phase [12, 16]: 6 min⁻¹ | rate constant, slow phase [12, 16]: 0.2 min⁻¹ | amplitude, fast phase [12, 17]: 12 sites | amplitude, slow phase [12, 17]: 3 sites | extent of phosphorylation ([12]; SRPK1, single turnover): approx. 15 sites | time to completion of fast phase [12, 18]: 1 to 2 min | time to completion of slower phase [12, 18]: 20 to 30 min | extent of phosphorylation [13]: approx 13 sites | Kd [14]: 20 to 50 nM | serines rapidly phosphorylated in RS1 ([15]; SRSF1, SRPK1, strict C-to-N-terminal direction, ref [7], [10]): 10-12 serines | additional serines slowly modified in RS2 ([15]; SRSF1, SRPK1, shown previously, ref none printed in this sentence): about 3 serines
